CHRM4 antagonist: CHRM4 antagonism in calcium assay | hit rate 0.73% among 360,000 | CHO-hM4 cells, ACh EC80, Fluo-8 calcium fluorescence | AID 624125 | inhibition, % at 3 µM;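 active means inhibition above its plate's cutoff, the mean inhibition of sample wells plus 3 SD, cut at about 27% in these data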;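 further: 0% = acetylcholine EC80 with DMSO and 100% = DMSO without agonist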
Target sequence (P08173 whole entry, looked up): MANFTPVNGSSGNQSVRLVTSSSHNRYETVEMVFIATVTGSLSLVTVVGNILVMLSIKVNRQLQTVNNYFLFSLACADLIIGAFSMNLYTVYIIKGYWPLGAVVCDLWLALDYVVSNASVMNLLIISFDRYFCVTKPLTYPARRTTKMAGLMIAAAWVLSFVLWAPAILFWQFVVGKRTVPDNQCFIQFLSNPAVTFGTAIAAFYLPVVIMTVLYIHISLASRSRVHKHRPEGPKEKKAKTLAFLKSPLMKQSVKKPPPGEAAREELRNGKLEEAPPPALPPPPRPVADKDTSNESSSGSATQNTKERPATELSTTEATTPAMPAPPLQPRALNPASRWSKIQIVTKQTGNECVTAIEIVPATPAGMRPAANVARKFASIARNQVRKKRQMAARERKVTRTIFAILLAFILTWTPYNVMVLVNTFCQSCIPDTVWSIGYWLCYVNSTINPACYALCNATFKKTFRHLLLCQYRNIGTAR
M5 antag: antagonists of human muscarinic M5 receptor (CHRM5). P08912. CHO-hM5 cells, Fluo-8 calcium fluorescence, ACh EC80. inhibition, % at 3 µM. hit rate 0.59% among 360,000;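 active means inhibition above a per-plate cutoff, the mean of that plate's test compounds plus 3 SD, cut at about 27% in these data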;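 further: 0% = acetylcholine EC80 with DMSO and 100% = DMSO without agonist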
CHRM4 agonist: agonists of human muscarinic M4 receptor (CHRM4). P08173. hit rate 0.14% among 360,000. activation, % at 3 µM. CHO-K1 hM4/Gqi5, Fluo-8 calcium fluorescence; vehicle 0%, full acetylcholine response 100%. AID 624127;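 active means activation above the run mean over all test wells plus 3 SD, cut at about 32% in these data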;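 further: peak over basal fluorescence ratio per well then scaled between controls; 0% = DMSO wells and 100% = acetylcholine at EC100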
CHRM4 PAM: positive allosteric modulators of human muscarinic M4 receptor | P08173 | CHO-K1 hM4/Gqi5, Fluo-8 calcium fluorescence, ACh EC20; 0% = ACh EC20, 100% = maximal ACh | activation, % at 3 µM | hit rate 0.4% among 360,000 | AID 624126;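 active means activation above its plate's cutoff, the mean activation of sample wells plus 3 SD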
CHRM5 agonist: CHRM5 agonism in calcium assay; hit rate 0.19% among 360,000; P08912; CHO-K1 hM5 cells, Fluo-8 calcium fluorescence; 0% DMSO wells, 100% maximal acetylcholine response; activation, % at 3 µM; AID 624037;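 active means activation above the run's mean over test compounds plus 3 SD, cut at about 23% in these data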;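 further: signal is peak over basal fluorescence ratio across the kinetic read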
M5 PAM: potentiates acetylcholine response at human M5 receptor | activation, % at 3 µM | hit rate 0.3% among 360,000 | AID 624038 | P08912 | CHO-K1 hM5, Fluo-8 calcium, ACh EC20 PAM; 0% = ACh EC20, 100% = ACh EC100;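 active means activation above the run cutoff, the mean activation of all test compounds plus 3 SD, cut at about 18% in these data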
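System: CHO-K1 cell line with stable human muscarinic M5 receptor expression | Also added: EC20 acetylcholine as agonist stimulus | Compound: One concentration, 3 µM final (nominal) | Timing: Fluo-8 loading 80 min at 37 °C plus 30 min room temperature | Measured by: Fluo-8 calcium dye fluorescence, kinetic read | Read-out basis: % activation, ACh-normalized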
The depositor's hits bear a star. Compounds with a hit are over-represented: about 1.8% of the library has one in this group of screens.

SMILES	CHRM4 antagonist	M5 antag	CHRM4 agonist	CHRM4 PAM	CHRM5 agonist	M5 PAM
CCN(CC)C(=O)c1cccc(-c2csc(C(O)c3cccc(OC)c3)n2)c1 (stereo not given)	6.4	10.4	16.0	-7.6	6.2	-11.4
Cc1ccccc1CS(=O)(=O)c1nnc([C@H](Cc2ccccc2)NC(=O)OC(C)(C)C)o1	78.8*	9.8	5.1	-14.4	4.5	4.6
Cc1cn([C@H]2C[C@H](O)[C@@H](/C=C/C(=O)NCCc3ccc4c(c3)OCO4)O2)c(=O)[nH]c1=O	-9.2	2.7	1.6	2.5	3.1	-6.8
Cc1nnc(NC(=O)CCC(=O)NC2CCCCCCC2)s1	-1.6	6.0	0.6	2.3	-5.2	-2.0
CCOC(=O)/C(CCC[N+](C)(CC)CC)=N\O	26.1	60.3*	0.9	-16.1	-7.7	-18.1
CC(C)(C)NC(=O)C1c2ccccc2OCC(=O)N1CCCN1CCOCC1 (stereo not given)	-3.8	-8.8	0.1	16.7	1.4	1.3
CN(NC(=O)C(=O)NCc1ccco1)C(=O)Nc1ccc(Cl)cc1	7.5	36.8*	17.8	4.0	11.2	-20.5
CCCCNc1cc(C)nc(NCc2ccccc2)n1	32.6*	32.7*	23.2	-6.1	7.1	-21.0
Cc1c(Br)c([N+](=O)[O-])nn1CC(=O)N1CCc2ccccc21	4.6	8.4	0.5	6.1	-7.4	3.8
CCc1cc(C(=O)OC)c(NC(=O)c2ccoc2C)s1	5.5	-9.4	-0.4	9.1	1.4	8.0
CCOC(=O)/C(=C/c1c2ccccc2cc2ccccc12)NC(=O)c1ccccc1	-2.2	-4.5	-0.7	-9.5	-5.2	-8.7
O=C1NC(=S)NC1=Cc1ccccc1O	13.4	30.9*	133.7*	-19.8	109.5*	-27.0
CCCCn1c(N)c(N(CCC(C)C)C(=O)CSc2nc3ccccc3n2C)c(=O)[nH]c1=O	0.7	-4.6	1.5	6.4	-3.1	21.2*
CO[C@H]1CN(C)C(=O)c2cc(NC(=O)C3CCCC3)ccc2OC[C@@H](C)NC[C@H]1C	-20.5	-1.0	0.6	8.6	-0.2	-2.8
Cc1c(C(=O)c2ccc(Cl)cc2[N+](=O)[O-])c2ccccn2c1CCC#N	-2.5	8.4	2.7	15.9	3.2	19.3*
CCCCNc1c(-c2ccc(SC3CCCCC3)cc2)nc2ccccn12	20.6	6.3	6.0	-0.4	5.1	0.5
COc1ccc(CN(C)C(=O)c2ccc(OCC(=O)Nc3cccc(C(F)(F)F)c3)c(OC)c2)cc1	30.8*	15.8	16.0	-12.1	5.3	-12.8
N#CC(C#N)=C1C=CC=CN1/C(=C\c1ccco1)C(=O)c1ccc(Cl)cc1	55.0*	8.2	2.9	-11.5	-2.8	1.7
CCOC(=O)N1CCN(C(=O)c2cc3c(s2)-c2ccccc2OC3)CC1	-24.7	-5.7	12.2	24.4*	1.1	-7.7
C=CC(O)(C#CCN(CC)CC)c1ccccc1 (stereo not given)	11.7	15.3	0.9	-15.4	-6.1	-23.2
N#C/C(=N\Nc1ccc(S(=O)(=O)N2CCCCC2)cc1)C(N)=S	0.8	3.4	7.2	-2.4	7.4	-4.2
COCCNC(=O)C1(C)CCCN(C(=O)c2cccc3ccccc23)C1 (stereo not given)	3.2	29.7*	0.3	1.9	0.5	-5.5
COc1ccc(CN(CC(=O)NCc2ccc3c(c2)OCO3)C(=O)c2csnn2)cc1	3.2	2.3	3.7	-6.2	-1.7	0.0
Cc1nnc(SCCn2c(N3CCCC(C)C3)nc3c2c(=O)[nH]c(=O)n3C)s1 (stereo not given)	16.2	-14.9	0.6	8.1	3.3	19.5*
COc1ccc(CNC(=O)Cn2nc(Cc3cccnc3)c3ccccc3c2=O)cc1	-5.0	-2.5	2.4	0.4	1.6	-0.9
SMILES	CHRM4 antagonist	M5 antag	CHRM4 agonist	CHRM4 PAM	CHRM5 agonist	M5 PAM
CCOc1ccccc1N1CCN(C(=O)NCc2ccc(Cl)cc2)CC1	-3.4	12.0	13.9	-15.3	-0.5	-3.3
COc1ccccc1N1CCN(Cc2cn[nH]c2-c2ccc(F)cc2)CC1	8.8	6.7	24.0	17.4	40.0*	-7.6
CC1CN(C(=O)c2ccc(NS(=O)(=O)c3ccc(C(C)(C)C)cc3)cc2)CC(C)O1 (stereo not given)	12.0	1.8	33.2*	-5.7	47.9*	-4.5
COC(=O)c1ccc(CN2CCCC(CCC(=O)NCc3ccc(C)o3)C2)cc1 (stereo not given)	59.0*	8.4	0.5	-20.3	-10.9	0.5
Cc1ccc(CN(C(=O)COc2cccc(C)c2C)C2CCS(=O)(=O)C2)o1 (stereo not given)	8.4	1.0	1.8	-2.9	-0.1	4.7
CC[C@H](C)[C@H]1CNC(=S)N1CC1CCN(CCCC2CCCC2)CC1	26.6*	16.0	2.5	-14.3	-3.0	-17.5
CC(NC(=O)Cc1cccs1)C(c1cccs1)N1CCOCC1 (stereo not given)	-2.3	-4.5	1.4	35.6*	-2.1	12.3
CCN(CC#CCC(O)(c1ccccc1)c1ccccc1)C(C)C	31.3*	18.3	2.0	-15.4	-7.7	-19.0
CNc1nc(NCCOc2ccccc2)c2sccc2n1	-13.8	-0.3	30.5	-7.9	7.9	-9.5
CCOc1cc(CNCCc2ccc(S(N)(=O)=O)cc2)ccc1OCc1ccc(Cl)cc1	42.0*	25.7	29.3	-10.9	1.5	-10.4
CCCc1cc(=O)[nH]c(SCC(=O)N2CC3(C)CC2CC(C)(C)C3)n1 (stereo not given)	-3.9	9.8	0.2	6.9	1.6	5.6
CC(=O)c1cccc(NS(=O)(=O)c2cc(OCC(N)=O)c(C)cc2Cl)c1	1.2	-1.9	-0.3	0.3	1.7	0.1
CC(C)(C)n1cnc2cc(NCc3ccc(Br)cc3)ccc21	-1.2	27.3*	2.8	-3.2	-4.0	-6.4
COc1ccc(CC(=O)OCC(=O)Nc2ncc(Cl)cc2Cl)cc1OC	26.6*	4.7	2.4	11.5	1.5	14.8
N#Cc1c(C(F)(F)F)cc(-c2ccco2)nc1SCc1ccncc1	24.9	25.9	16.0	-7.2	0.4	-5.4
N#Cc1c(Cl)nc(N/N=C/c2ccccc2)c(Cl)c1Cl	6.2	-3.8	0.3	4.0	-0.3	0.1
C=CCNC(=S)Nc1ccc(Cl)cc1	-9.2	6.0	2.3	-0.7	-1.2	4.8
CC1(C(=O)NC(=S)NNC(=O)c2ccncc2)CCCCC1	-14.2	1.1	44.2*	-4.4	9.1	-11.7

High-throughput results as filed in PubChem.
